In PubChem BioAssay AID1040 (The Scripps Research Institute Molecular Screening Center, 2008):
Out of some 200,000 compounds screened, about 2,000 (1%) were called active. This excerpt belongs to a sample that is enriched for actives. A number with no mark means an inactive call.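 How the source made its calls: active means inhibition above the campaign mean inhibition of all tested compounds plus 3 SD (cut at about 20% in these data); inactive means the rest.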

Target: Neuropeptide Y receptor type 1 (Homo sapiens) (UniProt P25929)
Sequence (P25929 whole entry, looked up): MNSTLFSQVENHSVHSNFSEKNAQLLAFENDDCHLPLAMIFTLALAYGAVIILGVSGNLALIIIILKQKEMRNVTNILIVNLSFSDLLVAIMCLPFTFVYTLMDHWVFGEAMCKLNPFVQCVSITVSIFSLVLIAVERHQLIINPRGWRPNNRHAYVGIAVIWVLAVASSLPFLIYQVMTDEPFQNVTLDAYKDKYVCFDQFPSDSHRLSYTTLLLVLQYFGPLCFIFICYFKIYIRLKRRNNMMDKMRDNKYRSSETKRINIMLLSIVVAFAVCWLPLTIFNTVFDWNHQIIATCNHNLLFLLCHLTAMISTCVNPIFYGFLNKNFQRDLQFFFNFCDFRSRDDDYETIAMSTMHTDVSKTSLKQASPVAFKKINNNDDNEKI
Test: NPY-Y1 receptor antagonists, primary screen, cell-based (AID 1040);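 further: 0% = DMSO wells given NPY plus isoproterenol and 100% = isoproterenol alone without NPY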
Conditions: HEK293-CNG Y1 cells, membrane potential fluorescence; at 3.6 µM; stronger effect = higher value; NPY at EC95, then isoproterenol
How it was run: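 Assay system: HEK293 cells with Y1 receptor plus CNG channel | Probe or stimulus: NPY (25 nM), isoproterenol (1 µM), Ro 20-1724 (25 µM) | Timing: Compound incubation 1 h at room temperature, readout 45 min post-stimulation | Measured by: Membrane-potential fluorescent dye readout | Benchmarks: High control isoproterenol alone, low control NPY with isoproterenol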

SMILES	inhibition
COC(=O)C1C(=O)NCC1c1ccc(C)cc1 (configuration not stated)	-2.75%
O=C(c1cc(-c2cccc(O)c2)on1)N1CCc2ccccc2C1	2.12%
CCC(=O)Nc1sc(C(=O)Nc2ccccc2)c(C)c1C(=O)OC	7.74%
Cc1ccc(OCCCn2c(=O)oc3ccccc32)cc1	8.49%
Cc1ccccc1-c1n[nH]c(=S)n1C	1.64%
O=C(Nc1ccc(NC(=O)c2ccco2)c(Cl)c1)c1cccc([N+](=O)[O-])c1	0.59%
Cc1nc(Nc2ccc(S(=O)(=O)N3CCCC3)cc2)c2nnn(Cc3ccccc3)c2n1	-11%
C/C(=N/O)c1ccc(N2C(=O)C3C4C=CC(C3C2=O)C2C3C(=O)N(c5ccc(/C(C)=N/O)cc5)C(=O)C3C42)cc1 (configuration not stated)	20.7% (active)
CC(Nc1nc(N2CCN(CCO)CC2)nc2ccccc12)c1ccccc1 (configuration not stated)	22.2% (active)
CN(C)CCSc1nc(N)c2c3c(sc2n1)COC(C)(C)C3	1.6%
NS(=O)(=O)c1ccc(N=Cc2ccc(Br)s2)cc1	2.13%
O=C(NC(c1ccccc1)c1ccccc1)N1CCN(CCO)CC1	3.34%
COc1ccc(C(=O)NC(Cc2ccc(OC(=O)c3ccc(OC)cc3)cc2)C(=O)O)cc1 (configuration not stated)	3.87%
Cc1ccc(N2C(=O)C3CC3C2=O)cc1 (configuration not stated)	-4.56%
O=C(c1cc(-c2ccc(O)cc2)on1)N1CCCc2ccccc21	25.5% (active)
COc1ccc(-c2nn(-c3ccccc3)cc2CN2CCCO2)c(F)c1	3.17%
CCN(CC)S(=O)(=O)c1ccc(Cl)c(NC(=O)c2ccncc2)c1	1.54%
COC(=O)Nc1sc2nc(C)cc(C)c2c1-n1cccc1	0.35%
Cc1cc(SCC(=O)c2ccccc2)nc(SCC(=O)c2ccccc2)n1	18.3%
O=C(O)/C=C/c1cn(Cc2ccccc2)nc1-c1cccs1	20.8% (active)
CCn1ccnc1CN1CCCC(C(=O)c2ccc3c4c(cccc24)CC3)C1 (configuration not stated)	3.36%
C=CCn1c(CNC(=O)c2ccco2)nnc1SCC(=O)c1ccc(OC)cc1	0.4%
CC(C)Cn1c(CN(Cc2ccccc2)Cc2ccccc2)nc2c1c(=O)n(C)c(=O)n2C	13.4%
COc1ccccc1OCc1ccc(C(=O)N2CCN(C)CC2)o1	6.16%
Cc1cnc(C(=O)OCC(=O)NCCCc2ccccc2)cn1	2.73%

SMILES	inhibition
O=C(CN1C(=O)/C(=C\c2ccc(C(F)(F)F)cc2)Sc2ccccc21)NCc1ccco1	10.7%
O=C(CC1CCCCC1)NCc1ccc(F)cc1	-0.26%
C/C(=C\c1ccccc1)C1NC(=O)c2c(sc3c2CCCC3)N1 (configuration not stated)	-4.04%
O=C(OCc1cc(Cl)ccc1OC(F)F)c1cccnc1	-0.25%
COc1ccc(C2Nc3ccccc3C(=O)N2Cc2ccccc2)cc1Cn1nnc2ccccc21 (configuration not stated)	27.9% (active)
O=C(/C=C\c1cn(-c2ccccc2)nc1-c1cccs1)N1CCOCC1	4.67%
Cc1ccccc1NC(=O)Cn1c(=O)n(CC2CCCO2)c(=O)c2ccccc21 (configuration not stated)	0.4%
COn1c(-c2ccc(Cl)cc2Cl)nc2ncccc21	5.03%
COc1ccc(-n2nc3c(c2NC(=O)c2ccc(N4C(=O)CCC4=O)cc2)CSC3)cc1	2.78%
CCS(=O)(=O)Nc1ccc(C2=NN(C(C)=O)C(c3cccs3)C2)cc1 (configuration not stated)	-0.01%
CC(=O)c1cnc(SCC(=O)O)nc1C	-4%
O=C(N/N=C/c1ccc(Br)o1)c1cncc(Br)c1	0.31%
COc1cc(OC)c(NC(=O)c2ccc(Br)o2)cc1Cl	0%
CSc1cccc(NC(=S)N(Cc2ccccc2)Cc2ccccn2)c1	5.5%
CS(=O)(=O)N1CCCC(C(=O)N2CCOCC2)C1 (configuration not stated)	94.5% (active)
CN(C)CCNC(=O)Cc1ccc([N+](=O)[O-])cc1	-2.56%
COc1cccc(CNCCc2c[nH]c3ccccc23)c1OCc1ccccc1F	21.9% (active)
O=C(NCc1ccccn1)c1cc(-c2ccccc2Cl)on1	9.55%
O=C(CN1CCCCC1)Nc1ccccc1Cl	-2.44%
Cc1cc(N2CCN(C)CC2)nc2ccc(NC(=S)N3CCOCC3)cc12	6.76%
CCC(C)[C@@H](C(=O)N1CCNCC1)n1cc(CCCCN)nn1 (some centres not stated)	1.85%
CCOC(=O)C1CCCN(C(=O)c2cccc(S(=O)(=O)N3CCOCC3)c2)C1 (configuration not stated)	-0.08%
O=C(CN1CCN(C(=O)c2ccco2)CC1)Nc1ccc2c(c1)OCO2	0.97%
Cc1ccc(N2C(=O)C3N=NN(CC(=O)N4N=C(c5cccc6ccccc56)CC4c4ccccc4)C3C2=O)cc1 (configuration not stated)	20.5% (active)
COC(=O)c1cc(C(=O)CSc2nc(C)cc(C)n2)ccc1O	-2.7%

SMILES	inhibition
CN(C)S(=O)(=O)c1cc(NC(=O)CN2C(=O)NC3(CCCc4ccccc43)C2=O)ccc1Cl (configuration not stated)	-4.16%
O=C(Nc1ccccc1Cl)c1ccc2nsnc2c1	0.69%
OC(COc1cccc(OCC(O)CN2CCCC2)c1)CN1CCCC1 (configuration not stated)	6.73%
Cc1ccc(OCC(=O)N/N=C/c2ccncc2)cc1	0.98%
O=C(CSc1nnnn1C1CCCC1)Nc1ccc2c(c1)OCCO2	22.9% (active)
COC(=O)c1ccc(C(NC(=O)OCc2ccccc2)/C(C)=C/[C@@H](C)C(=O)NCc2ccc(OC)c(OC)c2)cc1 (some centres not stated)	21.5% (active)
Cc1cc(O)ccc1-c1cnc2ccccc2n1	-0.67%
CC(C)Oc1ccccc1C(=O)NC(CO)C(=O)O (configuration not stated)	-2.02%
CN1CCNC(=O)C1CC(=O)NCCC1=CCCCC1 (configuration not stated)	1.21%
NC(=O)c1ccc(NC(=O)COC(=O)C(Cc2ccccc2)NC(=O)c2ccccc2)cc1 (configuration not stated)	4.77%
O=C(Nc1ccc(F)cc1)N1CCCC(c2nc3c(nnn3Cc3ccccc3Cl)c(=O)[nH]2)C1 (configuration not stated)	-6.56%
Cc1ccc(Cl)cc1N1CCN(C(=O)c2cccc3c(=O)c(C)c(-c4ccccc4)oc23)CC1	4.2%
COc1ccc(Sc2nc(-c3ccccc3)ncc2OC)cc1	3.64%
COc1ccc(N2CCN(C(c3cc4ccc(C)cc4[nH]c3=O)c3nnnn3C3CCCC3)CC2)cc1 (configuration not stated)	0.99%
O=C(Cc1cccs1)N(CC1CCCO1)C1(C(=O)NC2CCCCC2)CCCCC1 (configuration not stated)	50.3% (active)
Nc1ccc(Cl)c(S(=O)(=O)Nc2ccccc2Cl)c1	-0.95%
c1cncc(-c2nnc3n2C2(CCCCC2)Cc2ccccc2-3)c1	1.15%
O=C(O)CCCCOn1ccnc1	4.94%
CCOC(=O)N1CCN(C(=S)Nc2ccc(C)cc2C)CC1	3.77%
O=C(Nc1cccc(Cl)c1)c1cc([N+](=O)[O-])ccc1N1CCN(CCO)CC1	0.17%
CCOC(=O)N1CCN(C(=O)c2cnc3n(c2=O)CCS3)CC1	-1.03%
CCCCC(=O)Nc1nc(C)c(-c2csc(Nc3ccc(Cl)cc3)n2)s1	4.16%
COc1ccc(OC)c(CNC(=O)C2CCCN(c3nc4ccccc4o3)C2)c1 (configuration not stated)	7.8%
Cc1cccc(NC(=S)Nc2ccc(Cl)c(Cl)c2)c1	1.7%
O=C(CCc1nnc(CCCCc2ccccc2)o1)NC(c1cccnc1)C(F)(F)F (configuration not stated)	3.83%

SMILES	inhibition
COC(=O)c1ccc(COC(=O)c2cnccn2)cc1	-0.5%
O=C(NC(=S)Nc1cccc(-c2ccc(CO)o2)c1)c1cccs1	4.06%
Cc1ccc(S(=O)(=O)NCCSc2ccccc2)cc1[N+](=O)[O-]	20.1%
CCCn1nc(C(=O)N2CCCc3ccccc32)c2ccccc2c1=O	3.23%
Clc1ccccc1-c1cc(COc2ccc3ccccc3c2)no1	25.6% (active)
COc1ccc(/C(=N\O)c2nccc3cc(OC)c(OC)cc23)cc1OC	5.85%
CCCCCCC(=O)Nc1nc(C)c(-c2csc(Nc3cc(Cl)ccc3OC)n2)s1	11.2%
O=C1c2cccnc2C(Nc2ccc(S(=O)(=O)N3CCCCCC3)cc2)N1Cc1ccccc1 (configuration not stated)	30.7% (active)
COc1cc(SC)ccc1C(=O)Nc1cc(C)ccn1	4.33%
COc1ccc(CN(CC(=O)NC2CCCC2)C(=O)CCC(=O)Nc2cc(C)on2)cc1	1.61%
CN(C)CCCCCN(C)Cc1cc2ccccc2o1	22.6% (active)
COc1ccc(C(=O)NN2C(=O)C3C(c4ccccc4)C=CC(c4ccccc4)C3C2=O)cc1 (configuration not stated)	11.3%
COc1ccccc1NC(=O)COC(=O)Cc1ccc(S(=O)(=O)N2CCCCC2)s1	-4.82%
O=C(NCC1CCCO1)c1ccc2ccccc2n1 (configuration not stated)	2.64%
Cc1nn(Cc2ccccc2)c(C)c1C(=O)NCCN1C(=O)S/C(=C\c2ccc(F)cc2)C1=O	-0.53%
Cc1ccsc1C(C(=O)NC1CCCCC1)N(C(=O)Cc1cccs1)C1CC1 (configuration not stated)	4.38%
Cc1ccc(CNC(=O)C2CCCN(S(C)(=O)=O)C2)cc1 (configuration not stated)	0.15%
COc1ccc(NC(=O)CSc2nc(N)c(-c3ccccc3)c(=O)[nH]2)cc1	7.14%
COc1ccc2c(c1)C(C)=CC(C)(C)N2C(=O)CNCc1ccc2c(c1)OCO2	27.3% (active)
Cn1c(-c2ccccc2)c[n+]2c1CCCCC2	6%
O=C(CN1C(=O)NC2(CCCCCC2)C1=O)NC1CC1	0.75%
CC(=O)N1CC(C)c2scc(C)[n+]2-c2ccccc21 (configuration not stated)	23.1% (active)
